One compound from ChEMBL document CHEMBL1143565, “Pyrido[2,3-d]pyrimidin-7-ones as specific inhibitors of cyclin-dependent kinase 4” (J Med Chem, 2005) can be followed below.

The target of assay [1] is Mitogen-activated protein kinase 14 (Homo sapiens, UniProt Q16539). Description: Inhibition of Stress activated protein kinase 2a.
Assay [2] addresses Mitogen-activated protein kinase 11 (Homo sapiens, UniProt Q15759). Description: Inhibition of Stress activated protein kinase 2b.
Assay [3] in a line: Inhibition of Tyrosine-protein kinase CSK.
Assay [4] addresses Ribosomal protein S6 kinase alpha-5 (Homo sapiens, UniProt O75582). The assay can be described thus: Inhibition of mitogen and stress-activated protein kinase-1(MSK-1 kinase).
Assay [5] can be described thus: Inhibition of Protein Kinase A. Set-up: species or system Homo sapiens.
Assay [6] has as its target Protein kinase C (PKC). The assay can be described thus: Inhibition of Protein Kinase C. It is filed as protein assay, Homo sapiens.
The target in assay [7] is Serine/threonine-protein kinase AKT (Homo sapiens, UniProt P31751+Q9Y243+P31749). The assay can be described thus: Inhibition of Protein kinase B. It is filed as protein assay.
Assay [8] can be described thus: Inhibition of Phosphorylase kinase.
Assay [9] deals with Glycogen synthase kinase-3 beta (Homo sapiens, UniProt P49841). Description: Inhibition of Glycogen synthase kinase 3 beta.
Sequence of Glycogen synthase kinase-3 beta (P49841 whole entry): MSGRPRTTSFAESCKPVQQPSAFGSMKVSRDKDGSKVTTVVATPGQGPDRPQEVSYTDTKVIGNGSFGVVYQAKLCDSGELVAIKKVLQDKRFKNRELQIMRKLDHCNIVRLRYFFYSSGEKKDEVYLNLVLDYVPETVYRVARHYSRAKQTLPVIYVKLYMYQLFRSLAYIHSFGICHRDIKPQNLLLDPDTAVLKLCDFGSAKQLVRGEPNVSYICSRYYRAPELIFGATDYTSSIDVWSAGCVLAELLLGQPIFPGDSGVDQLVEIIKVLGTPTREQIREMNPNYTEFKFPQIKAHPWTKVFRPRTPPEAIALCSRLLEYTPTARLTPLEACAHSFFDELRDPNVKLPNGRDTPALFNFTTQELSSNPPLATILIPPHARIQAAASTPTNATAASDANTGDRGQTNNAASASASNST
Assay [10] concerns the target MAP kinase-activated protein kinase 2 (Homo sapiens, UniProt P49137). The assay can be described thus: Inhibition of MAP kinase-activated protein kinase 2.
The target in assay [11] is Ribosomal protein S6 kinase (P70S6K) (Homo sapiens, UniProt P23443+Q9UBS0). The assay can be described thus: Inhibition of Ribosomal protein S6 kinase (p70S6K1). Type of assay: protein-complex assay.
Sequence of Ribosomal protein S6 kinase (P70S6K) (Q9UBS0 whole entry): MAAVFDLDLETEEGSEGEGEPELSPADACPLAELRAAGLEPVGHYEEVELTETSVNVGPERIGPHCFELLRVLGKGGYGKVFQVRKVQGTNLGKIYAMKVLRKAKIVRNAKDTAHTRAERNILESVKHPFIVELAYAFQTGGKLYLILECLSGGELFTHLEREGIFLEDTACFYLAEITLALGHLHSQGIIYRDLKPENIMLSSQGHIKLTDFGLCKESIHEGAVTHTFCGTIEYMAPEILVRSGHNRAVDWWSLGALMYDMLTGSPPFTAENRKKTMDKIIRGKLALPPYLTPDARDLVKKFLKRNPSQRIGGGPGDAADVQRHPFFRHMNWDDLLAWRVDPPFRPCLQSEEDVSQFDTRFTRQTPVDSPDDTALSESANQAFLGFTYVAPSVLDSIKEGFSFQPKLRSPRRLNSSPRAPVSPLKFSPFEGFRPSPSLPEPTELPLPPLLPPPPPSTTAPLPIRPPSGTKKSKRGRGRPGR
Sequence of Ribosomal protein S6 kinase (P70S6K) (P23443 whole entry): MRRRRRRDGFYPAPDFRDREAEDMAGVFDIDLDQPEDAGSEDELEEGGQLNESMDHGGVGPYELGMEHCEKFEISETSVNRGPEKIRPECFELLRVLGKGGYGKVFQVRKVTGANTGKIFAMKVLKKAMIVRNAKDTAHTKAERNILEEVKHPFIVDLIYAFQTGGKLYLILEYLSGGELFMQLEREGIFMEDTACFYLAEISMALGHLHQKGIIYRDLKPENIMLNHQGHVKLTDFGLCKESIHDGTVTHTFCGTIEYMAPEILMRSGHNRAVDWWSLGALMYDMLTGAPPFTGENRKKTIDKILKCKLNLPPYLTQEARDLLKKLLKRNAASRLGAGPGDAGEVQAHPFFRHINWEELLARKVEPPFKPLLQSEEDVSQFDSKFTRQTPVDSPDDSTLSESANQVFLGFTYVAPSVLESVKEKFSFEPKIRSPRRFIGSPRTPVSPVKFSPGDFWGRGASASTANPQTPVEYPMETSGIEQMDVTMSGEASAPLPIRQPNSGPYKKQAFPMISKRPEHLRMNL
Assay [12] in a line: Inhibition of Mitogen activated protein kinase kinase 1.
Assay [13] has as its target Cyclin-dependent kinase 4/cyclin D (Homo sapiens, UniProt P11802+P24385+P30281+P30279). Description: Inhibition of [32P]ATP binding to Cyclin dependant kinase 4-cyclin D. Type of assay: protein-complex assay. The method, boiled down:
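Human recombinant Cdk–cyclin holoenzymes expressed in insect cells via baculovirus. Each reaction held 20 ng enzyme, 1 µg GST-retinoblastoma substrate and inhibitor dilutions in 20 mM Tris pH 7.4, 50 mM NaCl, 1 mM DTT, 10 mM MgCl2. Started with [32P]ATP (0.25 µCi), at 25 µM for Cdk4 or 12 µM for Cdk2/E, Cdk2/A and Cdc2/B. Ran 15 min at 25 °C. Stopped with TCA and precipitated ≥1 h at 4 °C.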

A short description of assay [14]: Inhibition of 3-phosphoinisitide-dependent protein kinase-1.
The target in assay [15] is Mitogen-activated protein kinase 1 (Homo sapiens, UniProt P28482). Description: Inhibition of Mitogen activated protein kinase (MAPK2/erk2).
Sequence of Mitogen-activated protein kinase 1 (P28482 whole entry): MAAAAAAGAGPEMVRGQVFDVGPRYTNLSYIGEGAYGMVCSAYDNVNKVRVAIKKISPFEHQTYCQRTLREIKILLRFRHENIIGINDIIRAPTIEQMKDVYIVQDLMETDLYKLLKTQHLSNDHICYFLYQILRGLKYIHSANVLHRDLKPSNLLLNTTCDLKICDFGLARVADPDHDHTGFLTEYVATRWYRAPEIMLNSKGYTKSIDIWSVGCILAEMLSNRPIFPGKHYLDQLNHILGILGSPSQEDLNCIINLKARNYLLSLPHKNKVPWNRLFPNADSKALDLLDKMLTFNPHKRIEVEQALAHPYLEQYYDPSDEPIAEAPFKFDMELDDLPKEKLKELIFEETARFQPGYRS
The target in assay [16] is c-Jun N-terminal kinase, JNK (Homo sapiens, UniProt P45983+P53779+P45984). Description: Inhibition of c-Jun N-terminal kinase. It is filed as protein assay.
For assay [17], the system named is MDA-MB-435. Description: In vitro inhibitory concentration is measured by the incorporation of [14C]thymidine in human breast carcinoma MDA-MB-435 cell line. It is filed as functional, cell-based.
The target of assay [18] is Fibroblast growth factor receptor (Homo sapiens, UniProt P22607+P11362+P22455+P21802). Description: Inhibition of Fibroblast growth factor receptor. It is filed as protein assay.
Assay [19] deals with T1, MAP kinase-activated protein kinase 5 (Homo sapiens, UniProt Q8IW41).
T1 sequence (Q8IW41 whole entry): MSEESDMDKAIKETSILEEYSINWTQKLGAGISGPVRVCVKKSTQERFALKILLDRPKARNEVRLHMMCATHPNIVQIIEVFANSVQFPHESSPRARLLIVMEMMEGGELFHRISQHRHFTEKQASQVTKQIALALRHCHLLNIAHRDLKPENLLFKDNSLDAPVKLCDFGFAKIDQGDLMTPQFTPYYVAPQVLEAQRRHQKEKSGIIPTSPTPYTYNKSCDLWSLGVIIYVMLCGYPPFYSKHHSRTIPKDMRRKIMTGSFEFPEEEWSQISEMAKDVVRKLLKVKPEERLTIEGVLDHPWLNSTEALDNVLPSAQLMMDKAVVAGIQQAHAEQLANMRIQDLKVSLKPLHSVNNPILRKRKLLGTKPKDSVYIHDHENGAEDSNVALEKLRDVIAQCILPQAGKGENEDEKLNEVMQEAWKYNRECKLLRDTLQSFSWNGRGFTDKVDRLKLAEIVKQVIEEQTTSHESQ
The assay can be described thus: Inhibition of p38-regulated/activated kinase (PRAK).

Some results are limits rather than exact numbers.

Sequence of MAP kinase-activated protein kinase 2 (P49137 whole entry): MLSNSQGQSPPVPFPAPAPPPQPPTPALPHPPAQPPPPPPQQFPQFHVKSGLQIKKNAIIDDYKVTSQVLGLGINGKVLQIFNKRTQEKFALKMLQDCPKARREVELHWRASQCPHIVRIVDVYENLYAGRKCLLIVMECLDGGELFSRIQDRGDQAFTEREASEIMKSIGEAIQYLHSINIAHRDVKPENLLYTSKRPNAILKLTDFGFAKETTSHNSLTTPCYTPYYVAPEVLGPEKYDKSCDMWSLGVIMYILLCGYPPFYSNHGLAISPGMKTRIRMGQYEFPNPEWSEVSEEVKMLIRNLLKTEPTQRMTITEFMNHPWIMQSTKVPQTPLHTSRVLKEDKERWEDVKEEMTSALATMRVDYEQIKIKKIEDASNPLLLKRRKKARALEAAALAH
Sequence of Mitogen-activated protein kinase 11 (Q15759 whole entry): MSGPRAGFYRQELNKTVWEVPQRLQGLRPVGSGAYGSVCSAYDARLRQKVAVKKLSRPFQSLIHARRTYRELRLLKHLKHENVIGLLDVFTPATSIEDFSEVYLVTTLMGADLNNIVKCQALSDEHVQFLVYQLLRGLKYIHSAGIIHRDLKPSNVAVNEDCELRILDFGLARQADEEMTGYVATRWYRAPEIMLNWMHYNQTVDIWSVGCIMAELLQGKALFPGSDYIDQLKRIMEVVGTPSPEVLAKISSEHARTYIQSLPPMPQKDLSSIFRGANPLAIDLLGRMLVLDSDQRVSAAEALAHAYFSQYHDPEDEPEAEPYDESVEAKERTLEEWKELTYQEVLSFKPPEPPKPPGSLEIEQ
Sequence of Mitogen-activated protein kinase 14 (Q16539 whole entry): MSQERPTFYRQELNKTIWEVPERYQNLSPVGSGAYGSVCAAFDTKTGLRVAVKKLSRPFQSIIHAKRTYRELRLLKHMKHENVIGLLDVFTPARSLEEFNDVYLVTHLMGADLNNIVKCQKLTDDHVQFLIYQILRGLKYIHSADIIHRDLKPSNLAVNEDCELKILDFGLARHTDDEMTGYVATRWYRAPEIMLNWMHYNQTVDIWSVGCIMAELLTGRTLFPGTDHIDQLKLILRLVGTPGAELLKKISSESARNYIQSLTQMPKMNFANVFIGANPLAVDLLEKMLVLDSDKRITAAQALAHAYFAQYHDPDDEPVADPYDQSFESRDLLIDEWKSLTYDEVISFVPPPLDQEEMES
Sequence of Cyclin-dependent kinase 4/cyclin D (P11802 whole entry): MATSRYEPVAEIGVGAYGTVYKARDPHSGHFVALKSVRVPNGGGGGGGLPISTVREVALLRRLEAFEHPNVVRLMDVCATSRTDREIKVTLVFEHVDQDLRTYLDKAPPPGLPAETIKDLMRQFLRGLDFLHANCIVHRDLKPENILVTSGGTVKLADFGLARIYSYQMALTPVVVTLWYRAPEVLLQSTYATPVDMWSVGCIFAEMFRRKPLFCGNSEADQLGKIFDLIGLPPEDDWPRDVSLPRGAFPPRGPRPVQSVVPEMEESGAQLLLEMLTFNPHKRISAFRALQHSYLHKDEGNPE
Sequence of Cyclin-dependent kinase 4/cyclin D (P24385 whole entry): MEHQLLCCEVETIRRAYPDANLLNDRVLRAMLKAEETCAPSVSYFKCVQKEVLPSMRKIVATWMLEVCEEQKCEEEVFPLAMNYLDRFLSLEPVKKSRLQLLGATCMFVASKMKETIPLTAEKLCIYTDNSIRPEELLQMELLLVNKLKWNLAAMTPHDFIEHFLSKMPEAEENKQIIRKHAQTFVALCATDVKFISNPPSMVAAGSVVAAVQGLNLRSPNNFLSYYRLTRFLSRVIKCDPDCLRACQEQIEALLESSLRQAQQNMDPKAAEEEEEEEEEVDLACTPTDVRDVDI
Sequence of Cyclin-dependent kinase 4/cyclin D (P30281 whole entry): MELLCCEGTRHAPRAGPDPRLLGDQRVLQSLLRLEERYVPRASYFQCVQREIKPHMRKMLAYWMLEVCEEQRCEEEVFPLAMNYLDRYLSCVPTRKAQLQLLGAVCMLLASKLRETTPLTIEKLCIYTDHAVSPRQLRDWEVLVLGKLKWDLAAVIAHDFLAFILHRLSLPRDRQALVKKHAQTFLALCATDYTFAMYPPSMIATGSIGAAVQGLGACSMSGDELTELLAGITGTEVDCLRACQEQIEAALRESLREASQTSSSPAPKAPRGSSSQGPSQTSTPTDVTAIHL
Sequence of Cyclin-dependent kinase 4/cyclin D (P30279 whole entry): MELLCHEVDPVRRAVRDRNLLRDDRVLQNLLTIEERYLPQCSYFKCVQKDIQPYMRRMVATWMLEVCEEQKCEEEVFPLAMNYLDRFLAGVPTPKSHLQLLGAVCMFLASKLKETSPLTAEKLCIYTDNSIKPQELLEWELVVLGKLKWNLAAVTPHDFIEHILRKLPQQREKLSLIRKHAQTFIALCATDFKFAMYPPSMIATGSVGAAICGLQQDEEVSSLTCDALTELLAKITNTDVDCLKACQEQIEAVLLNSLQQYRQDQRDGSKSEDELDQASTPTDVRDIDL
Sequence of Ribosomal protein S6 kinase alpha-5 (O75582 whole entry): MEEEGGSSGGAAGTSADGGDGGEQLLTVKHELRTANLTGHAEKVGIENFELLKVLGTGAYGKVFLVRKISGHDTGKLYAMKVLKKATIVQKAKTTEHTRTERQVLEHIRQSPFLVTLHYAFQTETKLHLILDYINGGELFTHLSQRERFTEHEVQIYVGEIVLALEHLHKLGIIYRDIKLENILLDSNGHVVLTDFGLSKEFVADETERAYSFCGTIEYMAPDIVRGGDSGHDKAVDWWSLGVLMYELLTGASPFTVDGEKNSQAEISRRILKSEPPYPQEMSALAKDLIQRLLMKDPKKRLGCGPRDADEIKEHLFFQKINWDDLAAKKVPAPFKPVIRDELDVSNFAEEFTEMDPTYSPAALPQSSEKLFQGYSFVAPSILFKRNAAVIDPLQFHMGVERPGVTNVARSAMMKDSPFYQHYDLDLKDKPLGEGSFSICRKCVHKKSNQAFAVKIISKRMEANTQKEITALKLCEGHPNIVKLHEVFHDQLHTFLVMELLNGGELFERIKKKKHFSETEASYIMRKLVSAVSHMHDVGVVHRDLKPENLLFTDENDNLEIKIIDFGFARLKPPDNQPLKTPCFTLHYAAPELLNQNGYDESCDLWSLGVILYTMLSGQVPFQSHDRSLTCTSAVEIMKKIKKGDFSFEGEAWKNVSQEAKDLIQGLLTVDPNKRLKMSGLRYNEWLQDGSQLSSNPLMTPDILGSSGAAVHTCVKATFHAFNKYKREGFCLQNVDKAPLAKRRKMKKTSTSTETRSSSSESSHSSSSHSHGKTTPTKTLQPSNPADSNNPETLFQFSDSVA

As for `CC(=O)c1c(C)c2cnc(Nc3ccc(N4CCNCC4)cc3)nc2n(C2CCCC2)c1=O`, the IC50 in [1], in assay [2], in [3], in assay [4], in [5] and in [6] was more than 10 µM throughout. For the same compound, the IC50 in assay [7], in assay [8], in assay [9], in assay [10], in assay [11] and in assay [12] was more than 10 µM in each case. Besides, the IC50 is 0.002 µM in [13]; more than 10 µM in [14]; more than 10 µM in [15]; more than 10 µM in assay [16]; 0.032 µM in assay [17]; 1.86 µM in assay [18]. In [19], this compound had an IC50 of more than 10 µM.
